Cneo AK release = Cryptococcus neoformans lysis via adenylate kinase release. C. neoformans lysis, adenylate kinase release luminescence, 4 h; normalised: neutral wells 0, clomiphene wells 100. lysis activity, % at 15 µM. 360,000 compounds, 0.2% hits. AID 651654;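 active = mean lysis activity across replicates of at least 80%, whatever share of replicates individually reach that level; inactive = mean lysis activity below 80%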
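Material – Cryptococcus neoformans yeast cells · Quantity – 5 × 10^6 yeast cells/mL · Buffer or medium – YPD medium · Compound – single dose · Timing – 4 h static compound exposure, 37 °C, read 1 h post-reagent · Signal – adenylate kinase release luminescence · Read-out basis – lysis from increased AK signal · Benchmarks – Clomiphene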
Ecoli rRNA inh = selective bacterial rRNA inhibition in E. coli | E. coli WT GFP vs humanized-ribosome RFP mutants, fluorescence, 24 h; hits give low values; DMSO median 0, no signal -100 | GFP signal change (wild-type ribosome), % (no concentration beside the values) | 350,000 compounds, 1.6% hits;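 active = significant combined selectivity score with lowered wild-type GFP, culture density cut under 30%, mutant RFP and density less affected; inactive = any of these conditions unmet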
F508del corr = CFTR F508del correction in bronchial cells. CFBE cells, YFP halide quenching; stimulated with forskolin plus potentiator P3; % fluorescence drop versus neutral controls. activity (quench increase), % at 7.58 µM. 350,000 compounds, 0.36% hits;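 active = mean added fluorescence quench of at least 8% versus neutral control, with both replicates also reaching 8%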;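 note: cells transiently co-express mutant CFTR-F508del with the halide-sensitive YFP; corrector assay measuring rescue of mutant channel to the surface after 24 h compound exposure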
CaV13 ICDI inh = Primary screen for inhibitors of IQ motif and Ca2+-dependent inactivation inhibitor domain binding in CACNA1D, Förster resonance energy transfer in living cells, …; HEK cells, CFP/YFP FRET ICDI-IQ, plate reader, 10 min; percent FRET-ratio fall versus neutral wells; inhibition, % at 12.3 µM; 340,000 compounds, 0.098% hits;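 active = mean replicate inhibition of at least 30% and at least 1% of replicates passing that level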;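 note: 0% = median of the neutral control wells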
* hit, by the source's call; x = not tested or not shown. Sampled rows, rich in hits. Any-hit rate of the full collection: about 1.7%.

SMILES	Cneo AK release	Ecoli rRNA inh	F508del corr	CaV13 ICDI inh
C[C@@H]1CN([C@@H](C)CO)C(=O)c2cc(NS(=O)(=O)c3ccc(F)cc3)ccc2O[C@@H](C)CCCCO[C@@H]1CN(C)Cc1ccncc1	-1	-2	2	x
Cc1ccc(NC(=S)Nc2ccc(Cl)c(Cl)c2)c(OC(F)F)c1	x	-41*	2	-2
COc1ccccc1N(C1=NCCCS1)S(=O)(=O)c1ccc(C(C)(C)C)cc1	x	-16*	-6	-4
COc1ccccc1NS(=O)(=O)c1cccc(-n2c(O)c(C=Nc3ccccc3C(=O)O)c3ccccc3c2=O)c1	-1	-25*	-6	-4
Cc1[nH]n(C2=NCCS2)c(=O)c1N=Nc1cccc(C(F)(F)F)c1	x	-25*	x	9
O=S(=O)(Nc1ccc(-n2cccc2)cc1)c1ccc(Cl)c(Cl)c1	x	-45*	1	-4
CN(C)C(=O)c1cccc(-c2ccccc2[C@H]2[C@@H](C#N)N(C(=O)C3CCC3)[C@H]2CO)c1	x	0	0	x
O=C(OCC(=O)N1CCc2ccccc2C1)c1ccc(Cl)c([N+](=O)[O-])c1	0	-7	4	-6
Cc1cc(C(=O)Nc2cccc3c2O[C@@H](CN(C)S(=O)(=O)c2ccccc2)[C@H](C)CN([C@@H](C)CO)C3=O)n(C)n1	-3	0	0	8
Cc1csc2sc(-c3ccnc(SCC(=O)NCc4ccccc4)n3)c(C)c12	-4	16	16*	-3
CCCCn1c(=N)n(CC(=O)c2ccc(OC)cc2)c2ccccc21	x	-43*	-1	-4
O=C(C/C=N\OCc1ccc([N+](=O)[O-])cc1)Nc1ccccc1	2	-2	-1	-2
CCOc1ccc(OCc2ccc(C(=O)N3CCc4ccccc4C3)o2)cc1	-2	-28*	-3	-7
COc1ccc(-c2noc(=O)n2Cc2ccc(F)cc2Cl)cc1	-1	-10	-1	-20
CC(C)(C)C(=O)OCc1nc(-c2ccc(Cl)cc2)cs1	-6	-15	1	-5
Cc1noc(C)c1NC(=O)Nc1ccc2c(c1)C(=O)N(C)[C@@H]1CC[C@H](CC(=O)N[C@H]3CCN(Cc4ccccc4)C3)O[C@@H]1CO2	100*	6	3	x
O=C(Cc1cccnc1)N1CC(=O)N2[C@H](C1)[C@@H](c1ccc(C#CC3CCCC3)cc1)[C@@H]2CO	x	-6	7	x
CCOc1ccc(C2CC(c3c(O)c4ccccc4oc3=O)=NN2c2ccccc2)cc1OC (stereo not drawn)	x	4	0	165*
CC(C)C#Cc1ccc([C@H]2[C@H]3CN(Cc4ccccn4)CCCCN3[C@H]2CO)cc1	x	7	x	x
O=C1CN(S(=O)(=O)Cc2ccccc2)C[C@H]2[C@H](c3ccc(C#Cc4ccc(F)cc4)cc3)[C@H](CO)N12	x	x	1	x
CCOc1ccc(CCNC(=O)CCn2ccc3cc(S(=O)(=O)N4CCCC4)ccc32)cc1	6	-21*	0	-14
COc1ccc(N=Nc2c(C)n[nH]c2C)cc1	0	-16	-1	-4
Cc1c(O)ccc2c(CN(C)Cc3ccccc3)cc(=O)oc12	-2	-25*	-2	-4
Cc1ccc(Oc2c(CO)c(-c3ccccc3)nn2C)cc1	x	-24*	2	-4
CCCCN(C(=O)c1cc(S(=O)(=O)N2CCCCC2)ccc1Cl)c1c(N)n(CC(C)C)c(=O)[nH]c1=O	1	10	10*	-5
SMILES	Cneo AK release	Ecoli rRNA inh	F508del corr	CaV13 ICDI inh
COc1ccccc1Cn1c(=S)[nH]c2ccccc2c1=O	0	-28*	-2	-21
CSc1ccccc1OCc1cc(C(=O)N[C@H]2CCCCNC2=O)no1	0	-19*	-2	-8
COc1ccc(C#Cc2ccc([C@H]3[C@@H](CO)N4CCCCN(C(=O)Nc5ccc(F)cc5)C[C@H]34)cc2)cc1	53	-53	-3	x
Cc1ccc(-c2nnnn2-c2ccc(C)cc2)cc1	x	-9	0	-2
Nc1nn(-c2ccccc2)c(N)c1N=Nc1cccc(F)c1	-3	-36*	11*	-3
CNC[C@H]1Oc2ncccc2C(=O)N(C)C[C@H]1C	x	2	x	x
COc1ccc(-n2c(N)c(C(=O)NCc3ccco3)sc2=S)cc1	-2	x	x	-4
O=C(Nc1ccccc1)N1CC(=O)N2[C@H](CO)[C@@H](c3ccc(C#Cc4cccnc4)cc3)[C@@H]2C1	x	-3	-1	x
CO[C@H]1CN(C)C(=O)c2ccc(NC(=O)Nc3ccccc3F)cc2OC[C@H](C)N(C)C[C@H]1C	-5	0	2	x
COc1ccccc1Cn1c(=S)[nH]c2ccc(F)cc2c1=O	3	-14*	-1	-19
CC1(c2ccc3ccccc3c2)CCC(=O)O1 (stereo not drawn)	x	-4	8.7*	-6
O=C1c2ccccc2C(c2nnnn2Cc2ccccc2)N1Cc1ccc2c(c1)OCO2 (stereo not drawn)	x	-27*	-4	-7
C[C@@H]1CN([C@@H](C)CO)C(=O)c2cc(NC(=O)Nc3ccccc3)ccc2O[C@@H](C)CCCCO[C@H]1CN(C)S(=O)(=O)c1ccc(Cl)cc1	-6	6	-4	x
Cc1ccsc1/C=C1\CCC(C2CCCC2)C1=O (stereo not drawn)	x	-23*	-2	0
CCOC(=O)C1=CNS(=O)(=O)NC1CCc1ccccc1 (stereo not drawn)	2	-22*	7	-5
NNC(=O)c1c[nH]c2ccc(OCc3ccccc3)cc12	x	-27*	3	-4
O=C(CSc1nc2nn(-c3ccccc3)c(=O)c-2c2n1CCCCC2)Nc1ccc(OC(F)F)cc1	-1	0	8.1*	-6
COc1ccc(NC(=O)Nc2ccc3c(c2)C(=O)N([C@H](C)CO)C[C@@H](C)[C@H](CN(C)Cc2ccc(C(F)(F)F)cc2)OCCCC[C@H](C)O3)cc1	-2	2	14*	x
COc1c(C=O)c2c(c(OC)c1OC)-c1ccc(OC)c(=O)cc1C(NC(C)=O)CC2 (stereo not drawn)	x	15	11*	-12
C/C(=N\Nc1nc2ccccc2[nH]1)c1ccc2c(c1)OCO2	34	-64	x	-7

Screens as filed in PubChem.
